Measured values: ChEMBL document CHEMBL3526048, “In vitro metabolism of rivoglitazone, a novel peroxisome proliferator-activated receptor γ agonist, in rat, monkey, and human liver microsomes and freshly isolated hepatocytes” (Drug Metab Dispos, 2011)

Columns and labels:
Cytochrome P450 1A2 = target: T1, Cytochrome P450 1A2 (Homo sapiens, UniProt P05177); assay: (§1) Activity of human CYP1A2 expressed in microsomes isolated from baculovirus infected insect cell assessed as enzyme-mediated 3-(4-((6-methoxy-1-methyl-1H-benzo[d]imidazol-2-yl)methoxy)phenyl)-2-(methylsulfinyl)propanamide formation at 20 uM after 2 hrs by radio-HPLC/LC-MS/MS analysis in presence of NADPH-generating system/SAM; assay type: ADME
T1 sequence (P05177 whole entry): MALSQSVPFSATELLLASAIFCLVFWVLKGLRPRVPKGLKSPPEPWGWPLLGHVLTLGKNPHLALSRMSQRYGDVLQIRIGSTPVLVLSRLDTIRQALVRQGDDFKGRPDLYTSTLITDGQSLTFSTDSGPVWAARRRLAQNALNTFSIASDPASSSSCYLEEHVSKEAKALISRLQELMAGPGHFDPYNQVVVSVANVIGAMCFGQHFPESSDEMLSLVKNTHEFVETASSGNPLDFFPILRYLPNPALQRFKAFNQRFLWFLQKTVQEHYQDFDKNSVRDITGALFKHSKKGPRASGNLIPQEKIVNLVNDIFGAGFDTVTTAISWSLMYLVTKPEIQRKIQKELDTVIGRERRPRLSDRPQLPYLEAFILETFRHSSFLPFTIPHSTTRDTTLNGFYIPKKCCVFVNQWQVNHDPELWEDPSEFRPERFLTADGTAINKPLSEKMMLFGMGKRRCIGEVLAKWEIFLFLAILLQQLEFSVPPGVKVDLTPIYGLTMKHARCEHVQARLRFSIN

Cytochrome P450 2C8 = target: T2, Cytochrome P450 2C8 (Homo sapiens, UniProt P10632); assay: as §1, with “CYP2C8” for “CYP1A2”; assay type: ADME
T2 sequence (P10632 whole entry): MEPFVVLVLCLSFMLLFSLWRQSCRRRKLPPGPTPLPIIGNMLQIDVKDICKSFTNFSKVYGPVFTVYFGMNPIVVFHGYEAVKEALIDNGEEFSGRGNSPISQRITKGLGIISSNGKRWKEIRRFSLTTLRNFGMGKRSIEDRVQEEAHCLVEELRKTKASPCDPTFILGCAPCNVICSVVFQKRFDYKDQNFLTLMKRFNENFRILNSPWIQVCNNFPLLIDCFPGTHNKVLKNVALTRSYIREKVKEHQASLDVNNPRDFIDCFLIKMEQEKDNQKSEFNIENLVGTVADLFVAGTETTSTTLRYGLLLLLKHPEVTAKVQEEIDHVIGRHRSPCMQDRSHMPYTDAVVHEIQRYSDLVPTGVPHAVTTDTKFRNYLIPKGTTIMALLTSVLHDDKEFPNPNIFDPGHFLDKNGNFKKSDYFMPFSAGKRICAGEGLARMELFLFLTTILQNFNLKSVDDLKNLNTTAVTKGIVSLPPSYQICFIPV

Cytochrome P450 3A4 = Cytochrome P450 3A4 (Homo sapiens, UniProt P08684); assay: Activity of human CYP3A4 expressed in microsomes isolated from baculovirus infected insect cell assessed as enzyme-mediated 2-amino-3-((1-carboxy-2-(4-((6-methoxy-1-methyl-1H-benzo[d]imidazol-2-yl)methoxy)phenyl)ethyl)disulfanyl)propanoic acid formation at 20 uM after 2 hrs by radio-HPLC/LC-MS/MS analysis; assay type: ADME
Chain of Cytochrome P450 3A4 (P08684 whole entry): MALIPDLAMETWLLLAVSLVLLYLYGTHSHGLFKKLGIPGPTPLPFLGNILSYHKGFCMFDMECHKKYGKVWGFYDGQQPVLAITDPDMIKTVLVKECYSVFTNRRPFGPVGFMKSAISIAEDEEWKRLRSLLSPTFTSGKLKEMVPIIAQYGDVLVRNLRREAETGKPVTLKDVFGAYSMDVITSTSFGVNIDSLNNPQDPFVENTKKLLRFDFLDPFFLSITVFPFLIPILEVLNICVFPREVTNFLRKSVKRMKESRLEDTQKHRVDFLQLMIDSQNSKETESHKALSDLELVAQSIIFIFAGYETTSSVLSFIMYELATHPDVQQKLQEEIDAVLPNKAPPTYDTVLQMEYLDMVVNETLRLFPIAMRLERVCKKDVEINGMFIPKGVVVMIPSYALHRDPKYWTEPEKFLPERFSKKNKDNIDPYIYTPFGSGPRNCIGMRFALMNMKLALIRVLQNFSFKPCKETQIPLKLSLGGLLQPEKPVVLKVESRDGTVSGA
In short: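 Baculovirus-insect-cell microsomes expressing the human CYP (1 mg/ml protein) were incubated with [14C]rivoglitazone (20 μM) in 50 mM potassium phosphate (pH 7.4) or 100 mM Tris-HCl (pH 7.5) with an NADPH-generating system (2 mM NADP+, 20 mM glucose 6-phosphate, 2 units/ml G6PDH, 10 mM MgCl2) for 2 h at 37°C. Insect-cell control supersomes served as the control. Reactions were stopped with acetonitrile, and the concentrated supernatants were analysed by radio-HPLC, LC-MS and LC-MS/MS.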

[1] = Drug metabolism in human hepatocytes assessed as formation of (2S,3S,4S,5R,6R)-3,4,5-trihydroxy-6-(5-(4-((6-methoxy-1-methyl-1H-benzo[d]imidazol-2-yl)methoxy)benzyl)-2,4-dioxothiazolidin-3-yl)tetrahydro-2H-pyran-2-carboxylic acid at 30 uM after 3 hrs by radio-HPLC/LC-MS/MS analysis; assay type: ADME, cell-based, Hepatocyte
[2] = target: T3, UDP-glucuronosyltransferase 1A1 (Homo sapiens, UniProt P22309); assay: Activity of human UGT1A1 expressed in microsomes isolated from baculovirus infected insect cell assessed as enzyme-mediated (2S,3S,4S,5R,6R)-6-((1-carboxy-2-(4-((6-methoxy-1-methyl-1H-benzo[d]imidazol-2-yl)methoxy)phenyl)ethylthio)carbonylamino)-3,4,5-trihydroxytetrahydro-2H-pyran-2-carboxylic acid formation at 20 uM after 4 hrs by radio-HPLC/LC-MS/MS analysis in presence of UDPGA; assay type: ADME
T3 sequence (P22309 whole entry): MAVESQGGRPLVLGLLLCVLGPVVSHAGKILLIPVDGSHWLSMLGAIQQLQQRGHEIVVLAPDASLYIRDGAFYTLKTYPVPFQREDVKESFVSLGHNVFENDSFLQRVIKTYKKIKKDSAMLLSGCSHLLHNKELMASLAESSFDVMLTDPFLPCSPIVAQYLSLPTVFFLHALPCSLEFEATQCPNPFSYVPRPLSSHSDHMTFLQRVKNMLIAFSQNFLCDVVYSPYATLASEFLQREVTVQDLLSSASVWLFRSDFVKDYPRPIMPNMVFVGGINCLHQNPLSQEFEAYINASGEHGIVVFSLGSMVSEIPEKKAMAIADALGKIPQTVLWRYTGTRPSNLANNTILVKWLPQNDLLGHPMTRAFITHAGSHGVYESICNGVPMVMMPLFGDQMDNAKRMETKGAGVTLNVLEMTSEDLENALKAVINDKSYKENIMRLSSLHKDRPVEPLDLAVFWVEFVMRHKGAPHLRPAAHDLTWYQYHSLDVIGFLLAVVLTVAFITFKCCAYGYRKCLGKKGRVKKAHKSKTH
In short: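 Alamethicin (50 μg/mg protein, 15 min on ice) pretreated expressed human UGT microsomes (1 mg/ml protein) from baculovirus-infected insect cells. Incubation with [¹⁴C]rivoglitazone (20 μM) in 100 mM Tris-HCl (pH 7.5) with 10 mM MgCl₂, started by 5 mM UDPGA, 4 h at 37°C with shaking. UGT insect-cell control supersomes were run alongside. Acetonitrile stop, concentrated supernatant analysed by radio-HPLC, LC-MS and LC-MS/MS.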

Cytochrome P450 2C9 [3] = target: T4, Cytochrome P450 2C9 (Homo sapiens, UniProt P11712); assay: Activity of human CYP2C9 expressed in microsomes isolated from baculovirus infected insect cell assessed as enzyme-mediated (2S,3S,4S,5R,6R)-6-((1-carboxy-2-(4-((6-methoxy-1-methyl-1H-benzo[d]imidazol-2-yl)methoxy)phenyl)ethylthio)carbonylamino)-3,4,5-trihydroxytetrahydro-2H-pyran-2-carboxylic acid formation at 20 uM after 2 hrs by radio-HPLC/LC-MS/MS analysis in presence of NADPH-generating system/SAM; assay type: ADME
T4 sequence (P11712 whole entry): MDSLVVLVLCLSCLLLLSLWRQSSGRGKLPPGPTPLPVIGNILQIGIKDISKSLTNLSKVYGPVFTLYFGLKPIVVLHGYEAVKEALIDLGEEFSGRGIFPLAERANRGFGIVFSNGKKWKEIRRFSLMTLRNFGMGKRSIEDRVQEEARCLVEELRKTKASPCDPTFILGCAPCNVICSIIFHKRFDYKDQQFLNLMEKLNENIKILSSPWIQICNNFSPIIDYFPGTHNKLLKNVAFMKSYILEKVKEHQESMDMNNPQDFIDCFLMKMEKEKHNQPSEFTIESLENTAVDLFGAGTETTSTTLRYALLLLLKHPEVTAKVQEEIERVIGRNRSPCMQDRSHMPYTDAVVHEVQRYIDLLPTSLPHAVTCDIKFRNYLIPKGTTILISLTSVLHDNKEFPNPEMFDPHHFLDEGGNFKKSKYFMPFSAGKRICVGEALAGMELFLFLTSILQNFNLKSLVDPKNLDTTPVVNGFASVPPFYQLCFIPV

Cytochrome P450 2C9 [4] = target: T4, Cytochrome P450 2C9; assay: Activity of human CYP2C9 expressed in microsomes isolated from baculovirus infected insect cell assessed as enzyme-mediated 3-(4-((6-methoxy-1-methyl-1H-benzo[d]imidazol-2-yl)methoxy)phenyl)-2-(methylthio)propanoic acid formation at 20 uM after 2 hrs by radio-HPLC/LC-MS/MS analysis in presence of NADPH-generating system/SAM and UDPGA/SAM; assay type: ADME

COc1ccc2nc(COc3ccc(C[14CH]4SC(=O)NC4=O)cc3)n(C)c2c1.Cl (racemic)
Drug metabolism (Cytochrome P450 1A2): metabolite_not_detected | Drug metabolism (Cytochrome P450 2C8): metabolite_not_detected | Drug metabolism (Cytochrome P450 3A4): metabolite_not_detected | Drug metabolism [1]: metabolite_detected | Drug metabolism [2]: metabolite_not_detected | Drug metabolism (Cytochrome P450 2C9 [3]): metabolite_not_detected | Drug metabolism (Cytochrome P450 2C9 [4]): metabolite_not_detected
